The values that follow come from ChEMBL document CHEMBL2203084, “Halogenated pentamethine cyanine dyes exhibiting high fidelity for G-quadruplex DNA” (Bioorg Med Chem, 2012).

Calls of active or inactive are those of the source. The calls are words filed in the database; no cut-off is given here.

Holding throughout (assay type): nucleic-acid assay
Assay [1] has as its system Nucleic Acid. Description: Binding affinity to duplex DNA by isothermal titration calorimetry. The gist of the method: (§1)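 ITC: ligand at 200 µM in Tris/K+ buffer injected into DNA at 20 µM in the same buffer, every 300 s, 29 injections. Heats of dilution were measured by injection into buffer and subtracted. The first injection was discarded. ΔH was from a single-site fit of heat per mole against molar ratio.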
On the technique in general: ITC needs no label: the signal is the heat of the interaction.

For assay [2], the system named is Nucleic Acid. Description: Binding affinity to duplex DNA by two site-mode surface plasmon resonance analysis. The gist of the method: (§2)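 SPR: 5′-biotinylated DNA captured on a streptavidin chip (350–400 RU), with a blank reference cell. Ligand series from 1 nM to 1 µM injected at 25 µL/min for 5 min to steady state, then 5 min dissociation. Surface regenerated with 10 mM glycine pH 2.5. Steady-state RU was converted using predicted RUmax. Values are the mean of two experiments.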
Background: Surface plasmon resonance follows binding to a sensor surface in real time, without labels.

Assay [3] concerns Nucleic Acid. Kind of assay: Binding affinity to c-myc quadruplex DNA by two site-mode surface plasmon resonance analysis. The method, boiled down: as §2
For assay [4], the system named is Nucleic Acid. Kind of assay: Binding affinity to Tel22 G-quadruplex DNA by two site-mode surface plasmon resonance analysis. The method, boiled down:
as §2

The subject of assay [5] is Nucleic Acid. Kind of assay: Binding affinity to c-myc quadruplex DNA by circular dichroism analysis. The gist of the method:
(§3)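 CD spectra were recorded at 25 °C in 50 mM KCl with 4 µM single-strand quadruplex, 1 cm quartz cuvette, scan 50 nm/min, response 1 s. Ligand was titrated at increasing ligand:quadruplex ratios, and induced CD in the ligand absorbance region was assessed qualitatively.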
Background: CD spectra are sensitive to the conformation of chiral molecules.

In assay [6] the test system is Nucleic Acid. Description: Binding affinity to Tel22 G-quadruplex DNA at 3:1 compound to DNA ratio by circular dichroism analysis. The gist of the method:
as §3

Assay [7] deals with Nucleic Acid. Description: Binding affinity to duplex DNA at 6:1 compound to DNA ratio by UV-spectrometer. The method, boiled down: (§4)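 UV thermal denaturation in 1 cm quartz cuvettes; DNA at 2–3 µM single strand in HEPES buffer (50 mM KCl). Compound:DNA ratios 0:1 to 6:1. Absorbance followed versus temperature at 295 nm for Tel22 and 260 nm for the AATT hairpin duplex. ΔTm is the average of two independent trials, reproducible within 0.5 °C.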

The subject of assay [8] is Nucleic Acid. Kind of assay: Binding affinity to Tel22 G-quadruplex DNA at 4:1 compound to DNA ratio by UV-spectrometer. The method, boiled down:
as §4

Assay [9] concerns Nucleic Acid. Kind of assay: Binding affinity to Tel22 G-quadruplex DNA at 2:1 compound to DNA ratio by UV-spectrometer. The method, boiled down: as §4
The subject of assay [10] is Nucleic Acid. Description: Binding affinity to Tel22 G-quadruplex DNA at 6:1 compound to DNA ratio by UV-spectrometer. The gist of the method:
as §4

In assay [11] the test system is Nucleic Acid. Kind of assay: Binding affinity to c-myc quadruplex DNA by mass spectrometry. The gist of the method: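 ESI-MS: c-myc DNA dialyzed against 50 mM ammonium acetate pH 7.2. Samples of 25–30 µM DNA with ligand at 0:1 to 4:1 molar ratios, infused directly at 5 µL/min. Capillary 2200 V, cone 30 V, desolvation 70 °C, source 100 °C. Spectra were collected for 10 min, with the last 2 min analyzed.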

Assay [12] relates to Nucleic Acid. Kind of assay: Binding affinity to c-myc quadruplex DNA by isothermal titration calorimetry. The method, boiled down:
as §1

Assay [13] relates to Nucleic Acid. Description: Binding affinity to Tel22 G-quadruplex DNA by isothermal titration calorimetry. The method, boiled down: as §1

Broadly, the ΔTm is the shift of the melting midpoint relative to a reference.

Regarding `CC1(C)C(/C=C/C=C/C=C2/N(CCC[N+](C)(C)C)c3ccc(Br)cc3C2(C)C)=[N+](CCC[N+](C)(C)C)c2ccc(Br)cc21`, the outcome in [1] and in assay [2] was inactive. Besides, the Kb in [3] stood at 3.6 ×10⁶ /M; in assay [4], 0.59 ×10⁶ /M. The result in assay [5] and in assay [6] was Active. Further, the ΔTm in [7] came out at 1.1 °C; in assay [8], 15.6 °C; in [9], 2.5 °C.

For the compound `CC1(C)C(/C=C/C(Cl)=C/C=C2/N(CCC[N+](C)(C)C)c3ccc(Br)cc3C2(C)C)=[N+](CCC[N+](C)(C)C)c2ccc(Br)cc21`, the result in assay [2] was inactive. The Kb is 0.2 ×10⁶ /M in [3] and 0.05 ×10⁶ /M in assay [4]. Also, the ΔTm in [7] was 2.5 °C; in assay [10], 21 °C; in assay [8], 16 °C; in [9] it was 9 °C.

Take `CC1(C)C(/C=C/C(Br)=C/C=C2/N(CCC[N+](C)(C)C)c3ccc(Br)cc3C2(C)C)=[N+](CCC[N+](C)(C)C)c2ccc(Br)cc21`: the result in assay [1] and in assay [2] was inactive. Besides, the Kb in assay [3] amounted to 2 ×10⁶ /M; in assay [4], 0.06 ×10⁶ /M. Also, the result in [5] and in assay [6] was Active. Besides, the shift in melting temperature (ΔTm) in assay [7] amounted to 1.2 °C; in assay [10] it was 20.3 °C; in assay [8], 16.2 °C; in assay [9], 8 °C.

In the case of `CC1(C)C(/C=C/C(Br)=C/C=C2/N(CCC[N+](C)(C)C)c3ccccc3C2(C)C)=[N+](CCC[N+](C)(C)C)c2ccccc21`, the result in assay [11], in assay [12] and in assay [13] was Active. The result in [1] and in [2] was inactive. Also, the figures for the Kb in assay [3] and in [4] were 0.07 ×10⁶ /M and 0.74 ×10⁶ /M, respectively. Moreover, the shift in melting temperature (ΔTm) in assay [7] was determined as 0.1 °C; in assay [10] it was 15.6 °C; in [8], 11.6 °C; in assay [9], 4.6 °C.

Regarding `CC1(C)C(/C=C/C=C/C=C2/N(CCC[N+](C)(C)C)c3ccc(Cl)cc3C2(C)C)=[N+](CCC[N+](C)(C)C)c2ccc(Cl)cc21`, the result in assay [2] was inactive. Also, the Kb entry in [3] and in [4] was “inactive” in each case. The thermal shift (ΔTm) in [7] is 0.5 °C; in assay [10], 13.2 °C; in assay [8], 8.9 °C; in assay [9] it was 3.1 °C.

`CC1(C)C(/C=C/C(Cl)=C/C=C2/N(CCC[N+](C)(C)C)c3ccccc3C2(C)C)=[N+](CCC[N+](C)(C)C)c2ccccc21`: in [2], the result was inactive. Further, the Kb in [3] amounted to 0.6 ×10⁶ /M; in assay [4], 0.08 ×10⁶ /M. Also, the ΔTm was 2.8 °C in assay [7], 13.2 °C in assay [10], 12.2 °C in assay [8] and 4.6 °C in assay [9].

Consider `CC1(C)C(/C=C/C=C/C=C2/N(CCC[N+](C)(C)C)c3ccccc3C2(C)C)=[N+](CCC[N+](C)(C)C)c2ccccc21`, for which the result in [11], in [5] and in assay [6] was Active. In addition, the outcome in assay [2] was inactive. Moreover, the Kb in assay [3] came to 0.07 ×10⁶ /M; in assay [4], 0.17 ×10⁶ /M. The ΔTm in assay [7] was found to be 0 °C; in assay [10], 8.7 °C; in [8] it was 4.6 °C; in assay [9] it was 2.1 °C.

`CC1(C)C(/C=C/C(Cl)=C/C=C2/N(CCC[N+](C)(C)C)c3ccc(Cl)cc3C2(C)C)=[N+](CCC[N+](C)(C)C)c2ccc(Cl)cc21`: the result in assay [2] was inactive. In addition, the Kb in assay [3] amounted to 0.23 ×10⁶ /M; in assay [4], 0.08 ×10⁶ /M. The thermal shift (ΔTm) in assay [7] worked out at 2.3 °C; in assay [10], 19 °C; in assay [8], 15 °C; in [9], 7 °C.

As to `CC1(C)C(/C=C/C(Br)=C/C=C2/N(CCC[N+](C)(C)C)c3ccc(Cl)cc3C2(C)C)=[N+](CCC[N+](C)(C)C)c2ccc(Cl)cc21`, the result in assay [2] was inactive. Also, the Kb in assay [3] came out at 0.25 ×10⁶ /M; in [4], 0.13 ×10⁶ /M. Besides, the shift in melting temperature (ΔTm) stood at 1.8 °C in [7], 20 °C in assay [10], 17 °C in assay [8] and 8 °C in assay [9].
